In ChEMBL document CHEMBL1123581, “Differential blockade of muscarinic receptor subtypes by polymethylene tetraamines. Novel class of selective antagonists of cardiac M-2 muscarinic receptors” (J Med Chem, 1987):

Assays:
[1] = target: Muscarinic acetylcholine receptor; assay: Compound was evaluated for blocking activity on Muscarinic acetylcholine receptor in guinea pig atria; assay type: protein assay, Cavia porcellus
[2] = target: Muscarinic acetylcholine receptor; assay: Compound was evaluated for blocking activity on Muscarinic acetylcholine receptor in rat ileum; assay type: tissue-based
Summary of the method: (§1)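 Male rat terminal ileum segment (20 mm, ~5 cm from ileocecal junction) or 2-mm longitudinal bladder strip, in Krebs-type solution. After 30 min equilibration, cumulative furtrethonium iodide curves (~3-fold steps) at 30-min intervals; antagonist incubated 30 min. Isometric contraction recorded.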

[3] = Selectivity ratio of pA2 of guinea pig atria to pA2 of rat bladder
Summary of the method: (§2)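 Computed as the antilog of the difference between pA2 values for the two tissues (atria/ileum, atria/bladder, ileum/bladder). Each pA2 is a Schild value from muscarinic agonist dose ratios at three antagonist concentrations, each n≥5.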

[4] = Selectivity ratio of pA2 of guinea pig atria to pA2 of rat ileum; assay type: tissue-based; summary of the method: as §2
[5] = Selectivity ratio of pA2 of rat ileum to pA2 of rat bladder; assay type: tissue-based; summary of the method: as §2
[6] = target: Muscarinic acetylcholine receptor; assay: Compound was evaluated for blocking activity on Muscarinic acetylcholine receptor in rat bladder; summary of the method: as §1

pA2 [1]	pA2 [2]	Ratio [3]	pA2 [6]	Compound	Ratio [4]	Ratio [5]
7.71	5.73	166	5.49	COc1ccccc1CNCCCCCCNCCCCCCCCCCNCCCCCCNCc1ccccc1OC.Cl.Cl.Cl.Cl	95	1.74
7.35	7.62	1.66	7.13	COc1ccccc1CNCCCCCCNCCCCCCCCCCCCNCCCCCCNCc1ccccc1OC.Cl	0.54	3.09
7.96	5.81	–	6.08	COc1ccccc1CNCCCCCCNCCCCCCCCCNCCCCCCNCc1ccccc1OC.Cl.Cl.Cl.Cl	–	–
6.87	5.29	20	5.57	COc1ccccc1CNCCCCCCNCCCCCCNCCCCCCNCc1ccccc1OC.Cl.Cl.Cl.Cl	38	0.52
